Activity calls are given as the source filed them. The calls are words filed in the database; no cut-off is given here.
Assays:
Escherichia coli [1] = assay: Antibacterial activity against Escherichia coli Top10 harboring KPC-2 assessed as aztreonam MIC by CLSI protocol based method (reference value: 2048 ug/ml); format: functional
[2] = Inhibition of OXA-48 expressed in Escherichia coli BL21 DE3 assessed as K2/Ki ratio using CENTA as substrate by spectrophotometry
Procedure, shortened: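 OXA-48 expressed in E. coli BL21(DE3) (IPTG 0.5 mM, 16°C, 18 h), purified by Ni-NTA and size exclusion. Carbamoylation k2/Ki by spectrophotometric progress curves with CENTA 100 μM as reporter, 20°C, 100 mM MES pH 6.4; inhibitor up to 100 μM; ≥6 curves from ≥2 independent experiments.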

Escherichia coli [3] = assay: Antibacterial activity against Escherichia coli Top10 without harboring CTX-M-15 assessed as amoxicillin MIC by CLSI protocol based method (reference value: 8 ug/ml); format: functional
Bacteria = assay: Inhibition of bacterial KPC-2 N132G mutant expressed in Escherichia coli BL21 DE3 assessed as K2/Ki ratio using nitrocefin as substrate by spectrophotometry
Procedure, shortened: (§1)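 His-tagged enzymes expressed in E. coli BL21(DE3) (IPTG 0.5 mM, 16°C, 18 h), purified by Ni-NTA and size exclusion in 25 mM Tris-HCl pH 7.5, 300 mM NaCl. Carbamoylation k2/Ki from progress curves, reporter nitrocefin 100 μM, 20°C, 100 mM MES pH 6.4; inhibitor up to 100 μM; ≥6 curves, ≥2 independent experiments.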

Enterobacter cloacae [4] = assay: Inhibition of Enterobacter cloacae AmpC expressed in Escherichia coli BL21 DE3 assessed as K2/Ki ratio using nitrocefin as substrate by spectrophotometry; procedure, shortened: as §1
Escherichia coli [5] = assay: Antibacterial activity against Escherichia coli Top10 harboring CTX-M-15 assessed as amoxicillin MIC by CLSI protocol based method (reference value: 2048 ug/ml); format: functional
Escherichia coli [6] = assay: Antibacterial activity against Escherichia coli Top10 without harboring AmpC assessed as cefotaxime MIC by CLSI protocol based method (reference value: 0.125 ug/ml); format: functional
[7] = Inhibition of TEM1 (unknown origin) expressed in Escherichia coli BL21 DE3 assessed as K2/Ki ratio using nitrocefin as substrate by spectrophotometry; procedure, shortened: as §1
Enterobacter cloacae [8] = assay: Inhibition of Enterobacter cloacae CTX-M-15 expressed in Escherichia coli BL21 DE3 assessed as K2/Ki ratio using nitrocefin as substrate by spectrophotometry; procedure, shortened: as §1
Escherichia coli [9] = assay: Antibacterial activity against Escherichia coli Top10 without harboring OXA-48 assessed as ertapenem MIC by CLSI protocol based method (reference value: < 0.03 ug/ml); format: functional
Escherichia coli [10] = assay: Antibacterial activity against Escherichia coli Top10 assessed as cefamandole MIC by CLSI protocol based method (reference value: 2 ug/ml); format: functional
Procedure, shortened: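 Broth microdilution in cation-adjusted Mueller-Hinton broth following CLSI. Strain carries a β-lactamase gene cloned in pTRC-99k (kanamycin marker); preculture in BHI with IPTG (500 μM) and kanamycin (50 μg/ml); IPTG (500 μM) also in plates to induce enzyme. β-Lactam MIC read with or without inhibitor at fixed 15 μM (4 μg/ml for avibactam; clavulanate 4 μg/ml). Median of five biological repeats from two independent experiments.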

[11] = Inhibition of KPC-2 (unknown origin) expressed in Escherichia coli BL21 DE3 assessed as K2/Ki ratio using nitrocefin as substrate by spectrophotometry; procedure, shortened: as §1
Enterobacter cloacae [12] = assay: Inhibition of Enterobacter cloacae CTX-M-15 N132G mutant expressed in Escherichia coli BL21 DE3 assessed as K2/Ki ratio using nitrocefin as substrate by spectrophotometry; procedure, shortened: as §1
Escherichia coli [13] = assay: Antibacterial activity against Escherichia coli Top10 harboring AmpC assessed as cefotaxime MIC by CLSI protocol based method (reference value: 256 ug/ml); format: functional
Escherichia coli [14] = assay: Antibacterial activity against Escherichia coli Top10 harboring OXA-48 assessed as ertapenem MIC by CLSI protocol based method (reference value: 8 ug/ml); format: functional
Escherichia coli [15] = assay: Antibacterial activity against Escherichia coli Top10 harboring TEM1 assessed as cefamandole MIC by CLSI protocol based method (reference value: 2048 ug/ml); format: functional
Escherichia coli [16] = assay: Antibacterial activity against Escherichia coli Top10 without harboring KPC-2 assessed as aztreonam MIC by CLSI protocol based method (reference value: 0.5 ug/ml); format: functional

| Structure (SMILES) | MIC (Escherichia coli [1]) | Ratio [2] | MIC (Escherichia coli [3]) | Ratio (Bacteria) | Ratio (Enterobacter cloacae [4]) | MIC (Escherichia coli [5]) | MIC (Escherichia coli [6]) | Ratio [7] | Ratio (Enterobacter cloacae [8]) | MIC (Escherichia coli [9]) | MIC (Escherichia coli [10]) | Ratio [11] | Ratio (Enterobacter cloacae [12]) | MIC (Escherichia coli [13]) | MIC (Escherichia coli [14]) | MIC (Escherichia coli [15]) | MIC (Escherichia coli [16]) |
| --- | --- | --- | --- | --- | --- | --- | --- | --- | --- | --- | --- | --- | --- | --- | --- | --- | --- |
| NC(=O)[C@@H]1CC[C@@H]2CN1C(=O)N2OS(=O)(=O)[O-].[Na+] [AVIBACTAM SODIUM] | 0.5 mg/L | 980 M⁻¹ s⁻¹ | 2 mg/L | 53 M⁻¹ s⁻¹ | 18000 M⁻¹ s⁻¹ | 2 mg/L | 0.125 mg/L | 88000 M⁻¹ s⁻¹ | 130000 M⁻¹ s⁻¹ | < 0.03 mg/L | 2 mg/L | 26000 M⁻¹ s⁻¹ | 70 M⁻¹ s⁻¹ | 1 mg/L | 0.5 mg/L | 2 mg/L | 0.25 mg/L |
| O=C1N2C[C@@H](CC[C@H]2Cn2cc(-c3ccccc3)nn2)N1OS(=O)(=O)[O-].[Na+] | 64 mg/L | 110 M⁻¹ s⁻¹ | 8 mg/L | 21 M⁻¹ s⁻¹ | 200 M⁻¹ s⁻¹ | 64 mg/L | 0.25 mg/L | 4700 M⁻¹ s⁻¹ | 6900 M⁻¹ s⁻¹ | < 0.03 mg/L | 4 mg/L | 930 M⁻¹ s⁻¹ | 140 M⁻¹ s⁻¹ | 128 mg/L | 8 mg/L | 16 mg/L | 0.25 mg/L |
| O=C1N2C[C@@H](CC[C@H]2Cn2ccnn2)N1OS(=O)(=O)[O-].[Na+] | 512 mg/L | 140 M⁻¹ s⁻¹ | 8 mg/L | 31 M⁻¹ s⁻¹ | 210 M⁻¹ s⁻¹ | 64 mg/L | 0.125 mg/L | 1200 M⁻¹ s⁻¹ | 280 M⁻¹ s⁻¹ | < 0.03 mg/L | 2 mg/L | 280 M⁻¹ s⁻¹ | 6.6 M⁻¹ s⁻¹ | 16 mg/L | 8 mg/L | 8 mg/L | 0.25 mg/L |
| C[Si](C)(C)c1cn(C[C@@H]2CC[C@@H]3CN2C(=O)N3OS(=O)(=O)[O-])nn1.[Na+] | 512 mg/L | inactive | 8 mg/L | – | 24 M⁻¹ s⁻¹ | 1020 mg/L | 0.125 mg/L | 370 M⁻¹ s⁻¹ | 400 M⁻¹ s⁻¹ | < 0.03 mg/L | 2 mg/L | 97 M⁻¹ s⁻¹ | – | 64 mg/L | 16 mg/L | 64 mg/L | 0.5 mg/L |
| CC(C)(C)OC(=O)NCc1cn(C[C@@H]2CC[C@@H]3CN2C(=O)N3OS(=O)(=O)[O-])nn1.[Na+] | 512 mg/L | 210 M⁻¹ s⁻¹ | 8 mg/L | – | 51 M⁻¹ s⁻¹ | 1020 mg/L | 0.125 mg/L | 2800 M⁻¹ s⁻¹ | 130 M⁻¹ s⁻¹ | < 0.03 mg/L | 2 mg/L | 540 M⁻¹ s⁻¹ | – | 128 mg/L | 16 mg/L | 128 mg/L | 0.25 mg/L |
| CC(C)(C)OC(=O)N1CCC(c2cn(C[C@@H]3CC[C@@H]4CN3C(=O)N4OS(=O)(=O)[O-])nn2)CC1.[Na+] | 2050 mg/L | 210 M⁻¹ s⁻¹ | 8 mg/L | – | 29 M⁻¹ s⁻¹ | 4100 mg/L | 0.125 mg/L | 1700 M⁻¹ s⁻¹ | 230 M⁻¹ s⁻¹ | < 0.03 mg/L | 2 mg/L | 830 M⁻¹ s⁻¹ | – | 128 mg/L | 16 mg/L | 256 mg/L | 0.25 mg/L |
| O=C(NC1CCNCC1)[C@@H]1CC[C@@H]2CN1C(=O)N2OS(=O)(=O)[O-].[Na+] | 0.5 mg/L | inactive | 2 mg/L | – | 15000 M⁻¹ s⁻¹ | 16 mg/L | 0.125 mg/L | 43000 M⁻¹ s⁻¹ | 960 M⁻¹ s⁻¹ | < 0.03 mg/L | 2 mg/L | 10000 M⁻¹ s⁻¹ | – | 0.25 mg/L | 8 mg/L | 4 mg/L | 0.25 mg/L |
| NCc1cn(C[C@@H]2CC[C@@H]3CN2C(=O)N3OS(=O)(=O)O)nn1.O=C(O)C(F)(F)F | 32 mg/L | inactive | 4 mg/L | – | 16 M⁻¹ s⁻¹ | 128 mg/L | 0.125 mg/L | 3100 M⁻¹ s⁻¹ | 88 M⁻¹ s⁻¹ | < 0.03 mg/L | 4 mg/L | 120 M⁻¹ s⁻¹ | – | 128 mg/L | 8 mg/L | 4 mg/L | 0.25 mg/L |
| COCc1cn(C[C@@H]2CC[C@@H]3CN2C(=O)N3OS(=O)(=O)[O-])nn1.[Na+] | 512 mg/L | inactive | 8 mg/L | – | 15 M⁻¹ s⁻¹ | 256 mg/L | 0.125 mg/L | 830 M⁻¹ s⁻¹ | 120 M⁻¹ s⁻¹ | < 0.03 mg/L | 2 mg/L | 18 M⁻¹ s⁻¹ | – | 128 mg/L | 16 mg/L | 16 mg/L | 0.5 mg/L |
| CN(C)Cc1cn(C[C@@H]2CC[C@@H]3CN2C(=O)N3OS(=O)(=O)[O-])nn1.[Na+] | 64 mg/L | inactive | 4 mg/L | – | 20 M⁻¹ s⁻¹ | 256 mg/L | 0.125 mg/L | 780 M⁻¹ s⁻¹ | 29 M⁻¹ s⁻¹ | < 0.03 mg/L | 2 mg/L | 120 M⁻¹ s⁻¹ | – | 64 mg/L | 8 mg/L | 32 mg/L | 0.5 mg/L |

Source: ChEMBL document CHEMBL4342503, “Diazabicyclooctane Functionalization for Inhibition of β-Lactamases from Enterobacteria” (2020)
